HCT116 bCat-KO: beta-catenin-lacking colon tumor cell growth suppression; 140,000 compounds, 1.5% hits; HCT116 beta-catenin knockout viability, CellTiter-Glo, 60 h; active compounds read low; AID 818; viability, % at 10 µM;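 active = viability at or under a set limit, the compound median less 4 SD, cut at about 6% in these data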;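 note: 0% = Hyamine 1622 control at 20 µM and 100% = untreated cell control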
L major viab: Leishmania major promastigote growth inhibition. Leishmania major promastigotes, resazurin fluorescence viability. inhibition, % at 10 µM. 200,000 compounds, 9% hits; in the data active = inhibition above about 50%;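 note: promastigotes grown with compound for 44 hours at 28 °C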
PMI act hi M6P: PMI (human) activation, high substrate. P34949. coupled PMI enzyme assay, resazurin fluorescence, 20 min; active compounds read high; 1 = untreated enzyme, 0 = substrate-free blank. activation factor at 20 µM. 190,000 compounds, 0.34% hits. AID 1216;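 active = activation factor of 2 or more at 20 µM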
Target sequence (P34949 whole entry, looked up): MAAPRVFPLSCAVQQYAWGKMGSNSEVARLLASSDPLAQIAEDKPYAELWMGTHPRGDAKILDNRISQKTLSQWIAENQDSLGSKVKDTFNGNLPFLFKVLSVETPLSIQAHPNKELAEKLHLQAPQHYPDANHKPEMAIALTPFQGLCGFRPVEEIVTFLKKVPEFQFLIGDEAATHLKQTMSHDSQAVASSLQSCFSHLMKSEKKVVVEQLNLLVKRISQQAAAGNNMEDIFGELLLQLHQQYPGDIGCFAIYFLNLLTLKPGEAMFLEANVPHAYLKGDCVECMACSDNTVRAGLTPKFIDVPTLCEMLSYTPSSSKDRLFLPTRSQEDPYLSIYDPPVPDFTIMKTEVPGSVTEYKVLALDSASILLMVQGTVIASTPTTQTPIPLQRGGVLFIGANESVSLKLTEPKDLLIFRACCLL
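Test system: Human PMI in coupled enzyme assay | Input: 15 ng/mL PMI | Medium: HEPES-buffered pH 7.4 with magnesium and detergent | Compound: One concentration, 20 µM, in 1% DMSO | Incubation: Enzyme reaction with compound 20 min at room temperature | Detection: Diaphorase-driven resazurin-to-resorufin fluorescence, excitation 544, emission 590 nm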
PMI activator: increases human mannose-6-phosphate isomerase activity. activation factor at 20 µM. 190,000 compounds, 0.005% hits. AID 1214. purified human PMI, coupled resazurin fluorescence, 20 min; active compounds read high; 1 = vehicle control, 0 substrate-free wells. P34949;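 active = activation factor of 2 or more at 20 µM, relative to plate controls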
HCT116 PTEN-null: growth suppressors of cells with PTEN tumor suppressor deletion; HCT116 PTEN-null viability, CellTiter-Glo, 60 h; active compounds read low; viability, % at 10 µM; 140,000 compounds, 1.2% hits; AID 827;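 active = viability at or below a set limit, 4 SD under the median of all tested compounds, cut at about 3.7% in these data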;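 note: PTEN knockout HCT116 line with beta catenin targeted HCT116 as companion control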
Numbers without * were called inactive; . = no result shown. Sampled rows, rich in hits. Any-hit rate of the full collection: about 9.6%.

SMILES | HCT116 bCat-KO | L major viab | PMI act hi M6P | PMI activator | HCT116 PTEN-null
Cc1ccc(-n2c(N)c(C(=O)Nc3c(C)n(C)n(-c4ccccc4)c3=O)c3nc4ccccc4nc32)cc1C | 40 | 79* | 1 | 1 | 17
CN1CCN(S(=O)(=O)c2ccc(NC(=S)NC(=O)C3CCCC3)cc2)CC1 | . | 7 | 1 | 1 | .
O=C(OCc1csc(-c2ccccc2)n1)c1ccc(O)cc1 | . | 7 | 0.9 | 0.8 | .
Cc1ccc(NC(=O)CC2SC(=O)N(c3ccccc3)C2=O)cc1 (configuration not stated) | 78 | -3 | 0.9 | 0.9 | 84
COc1ccc(CN(C(=O)c2ccc(-c3ccccc3)[nH]2)C(C(=O)NC(C)(C)C)c2ccncc2)cc1 (configuration not stated) | . | 93* | 1 | 1 | .
COc1ccc(NC(=O)CN(c2ccc([N+](=O)[O-])cc2)S(=O)(=O)c2ccccc2)c(OC)c1 | 71 | 75* | 1 | 1 | 78
COc1cc2c(cc1NC(=O)COC(=O)[C@@H](NS(=O)(=O)c1ccccc1)C(C)C)oc1ccccc12 | 63 | 99* | 0.9 | 0.9 | 60
O=C1CC(c2cccc([N+](=O)[O-])c2)c2cc3c(cc2N1)CCC3 (configuration not stated) | . | 4 | 0.9 | 0.8 | .
Cn1ccnc1C1CCCCN1Cc1nc(-c2ccc(Cl)cc2)no1 (configuration not stated) | . | 15 | . | . | .
CN(C)c1cc[n+](CC(=O)N2CCCc3ccccc32)cc1 | . | 0 | 1 | 1 | .
Cc1ccccc1OCc1nnc(SCc2cc(=O)[nH]c3ccccc23)n1-c1ccccc1 | 73 | 75* | 1 | 0.9 | 64
CC(C)NC(=O)c1onc(CSc2cccc(Cl)c2)c1C(=O)O | 93 | -7 | 1.1 | 1 | 97
C#CC[N+](C)(C)CCCCCCCCCC | 13 | 58* | 0.9 | 0.9 | 12
CCOC(=O)C1=C(C)N=C2c3ccccc3C(=O)C2C1c1ccc(Cl)cc1 (configuration not stated) | 67 | 96* | 1 | 0.9 | 47
COc1cccc(NC(=O)N2CCC(N3CCCCC3)CC2)c1 | 91 | -1 | 1 | 1 | 95
CCOC(=O)c1cnc2ccc(OCC)cc2c1NCCN1CCOCC1 | . | 55* | 0.9 | 0.9 | .
CN(Cc1cccs1)C(=O)COc1ccc(-c2nnco2)cc1 | 84 | -10 | 1 | 1 | 92
Cc1ccccc1OCCCCCn1ccnc1 | 21 | 100* | 1 | 1 | 28
Cc1cc(C(=O)CN2CCC(C)CC2)c(C)n1-c1ccc(F)cc1 | 74 | 91* | 0.9 | 1 | 72
Cc1ccc(C)n1-c1ccc(C(=O)Nc2ccccc2F)cc1 | . | 4 | 1 | 1.1 | .
COc1ccc(Cl)cc1NC(=S)NCCN1CCOCC1 | . | -2 | 1.1 | 1.1 | .
CC1CCN(C(=S)NC(=O)c2cccs2)CC1 | . | -7 | 1 | 1 | .
CC1CN(C(=O)CSc2nnc3c(Cl)cc(Cl)cn23)CC(C)O1 (configuration not stated) | 86 | 2 | 0.9 | 1 | 104
O=C(Nc1ccc([N+](=O)[O-])cc1)Nc1ccc(OC(F)F)c(Cl)c1 | 1.0* | 99* | 1 | 1 | 1.1*
Cc1ccc(-c2nc3ncccc3o2)cc1NC(=O)CC(C)C | 93 | 92* | 0.9 | 0.9 | 105
SMILES | HCT116 bCat-KO | L major viab | PMI act hi M6P | PMI activator | HCT116 PTEN-null
NS(=O)(=O)c1cccc(NC(=O)CSc2nc3ccccc3c(=O)n2CCCN2CCOCC2)c1 | 100 | -8 | 1 | 1 | 97
CC(=O)c1ccc(N(C(=O)Cc2c[nH]c3ccccc23)C(C(=O)NC2CCCCC2)c2cccs2)cc1 (configuration not stated) | 92 | 6 | 0.8 | 0.8 | 85
C=CCn1c(SCC)nc2sc3c(c2c1=O)CCc1ccccc1-3 | 87 | 3 | 0.9 | 0.9 | 69
CCOC(=O)CN1C(=O)S/C(=C/c2cc(C)n(C)c2C)C1=O | . | 6 | . | . | .
Cc1ccc(NS(=O)(=O)c2cc(C(=O)NCCSC3CCCCC3)ccc2C)cc1 | 65 | 79* | 0.8 | 0.7 | 65
FC(F)Oc1ccc(NC(=S)N2CCN(Cc3ccccc3)CC2)cc1 | . | 80* | 1 | 1 | .
CNC(=O)COC(=O)[C@@H](Nc1ccc(S(=O)(=O)N2CCOCC2)cc1[N+](=O)[O-])C(C)C | 102 | 55* | 1 | 1 | 99
COc1ccccc1N1CCN(Cc2ccc(O)c3ncccc23)CC1 | 3.3* | 101* | 0.4 | 0.4 | 1.7*
CCN1CCCC1CNC(=O)C(=O)Nc1cccc(OC)c1 (configuration not stated) | 98 | 53* | 0.9 | 0.8 | 105
C/C(N)=C(/C#N)C(=O)COC(=O)C(c1ccccc1)c1ccccc1 | . | 73* | 1.1 | 1 | .
O=C(Nc1cccc(C(F)(F)F)c1)N(Cc1ccc(Cl)cc1)CC(O)C(F)(F)F (configuration not stated) | 30 | 96* | 0.8 | 0.8 | 15
CCCC(=O)NCCc1ccc(F)cc1 | 90 | -1 | 1 | 0.9 | 102
Cc1c(C(=O)N2CCOCC2)sc2nc(-c3ccccc3)cn12 | 94 | -5 | 1 | 1 | 95
COC(=O)[C@H]1C[C@@H]1[C@H](NC(=O)c1ccccc1)c1ccccc1 | 92 | 15 | 1.2 | 1.2 | 97
COc1ccc(C=O)cc1COc1c(F)c(F)cc(F)c1F | 34 | 99* | 0.9 | 0.9 | 35
c1ccc(Cn2c(CN3CCCC3)nc3ccccc32)cc1 | 82 | 4 | 1 | 1 | 88
O=C(/C=C/c1cn(-c2ccccc2)nc1-c1cccnc1)N1CCCC1 | . | 3 | 0.9 | 1 | .
CN1CCN(Cc2cc(Cl)c3cccnc3c2OC(=O)c2cccs2)CC1 | 3.7* | 27 | 0.5 | 0.8 | 5
O=C(NNc1ccccc1[N+](=O)[O-])Nc1ccc(Cl)c(Cl)c1 | 52 | 78* | 0.9 | 1.1 | 37
O=C(N/N=C/c1c(O)ccc2ccccc12)c1[nH]ncc1Br | 16 | 100* | 1.2 | 1.2 | 12
